Measurements published in ChEMBL document CHEMBL1240507, “Peptidic HIV integrase inhibitors derived from HIV gene products: structure-activity relationship studies” (Bioorg Med Chem, 2010).
Calls of active or inactive are those of the source. The calls are words filed in the database; no cut-off is given here.

How the values were obtained:
[1] = biological target: T1, Human immunodeficiency virus type 1 integrase (Human immunodeficiency virus 1, UniProt Q7ZJM1); assay: Inhibition of HIV1 integrase 3'-processing activity expressed in Escherichia coli after 60 mins
How it was run: (§1)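 Recombinant IN was expressed in and purified from E. coli, with 10% glycerol in all buffers. Reactions contained 400 nM IN, 20 nM 5'-end [³²P]-labeled oligonucleotide substrate and inhibitor at varied concentrations, with 10% DMSO alone as control. Reactions were stopped with EDTA/formamide loading dye. IC50 came from a logistic nonlinear fit.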

[2] = biological target: T1, Human immunodeficiency virus type 1 integrase; assay: Inhibition of HIV1 integrase strand transfer activity expressed in Escherichia coli after 60 mins; how it was run: as §1
MT4 [3] = assay: Cytotoxicity against human MT4 cells at 10 uM after 6 to 7 days; assay type: cell-based; conditions: mt4, 10 µM
[4] = test system: Human immunodeficiency virus 1; assay: Antiviral activity against HIV1 HXB2 infected in human MT4 cells assessed as protection against virus-induced cell death at 1.25 uM after 6 to 7 days by luciferase assay; assay type: functional, organism-based
How it was run: (§2)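 MT-4 luciferase reporter cells (1×10^3 cells) were infected with HIV-1 HXB2 in the presence of peptides at various concentrations. At 6–7 days post-infection, cells were lysed and luciferase activity was read by chemiluminescence.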

[5] = test system: Human immunodeficiency virus 1; assay: Antiviral activity against HIV1 HXB2 infected in human MT4 cells assessed as protection against virus-induced cell death at 10 uM after 6 to 7 days by luciferase assay; assay type: functional, organism-based; how it was run: as §2
[6] = test system: Human immunodeficiency virus 1; assay: Antiviral activity against HIV1 HXB2 infected in human MT4 cells assessed as protection against virus-induced cell death at 2.5 to 5 uM after 6 to 7 days by luciferase assay; assay type: functional, organism-based; how it was run: as §2
[7] = test system: Human immunodeficiency virus 1; assay: Antiviral activity against HIV1 HXB2 infected in human MT4 cells assessed as protection against virus-induced cell death after 6 to 7 days by luciferase assay; assay type: functional, organism-based; how it was run: as §2
[8] = test system: Human immunodeficiency virus 1; assay: Antiviral activity against HIV1 HXB2 infected in human MT4 cells assessed as protection against virus-induced cell death at 5 uM after 6 to 7 days by luciferase assay; assay type: functional, organism-based
How it was run: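 MT-4 luciferase reporter cells (1×10^3 per well) infected with HIV-1 HXB2 while exposed to a range of peptide concentrations. After 6–7 days post-infection, cells were lysed, luciferase activity was measured with a Steady-Glo kit, and chemiluminescence was read on a luminometer.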

MT4 [9] = assay: Cytotoxicity against human MT4 cells at >5 uM after 6 to 7 days; assay type: cell-based

T1 sequence (Q7ZJM1 whole entry): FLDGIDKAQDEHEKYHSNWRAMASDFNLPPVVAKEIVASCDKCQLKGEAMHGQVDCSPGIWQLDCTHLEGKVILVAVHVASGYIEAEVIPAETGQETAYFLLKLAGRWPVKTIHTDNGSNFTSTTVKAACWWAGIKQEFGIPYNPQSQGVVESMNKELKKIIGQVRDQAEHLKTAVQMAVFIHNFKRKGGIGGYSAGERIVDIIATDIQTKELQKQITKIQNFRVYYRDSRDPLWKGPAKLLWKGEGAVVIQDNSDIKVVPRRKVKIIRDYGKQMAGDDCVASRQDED

| Compound | Activity (MT4 [3]) | Activity [7] | further results |
| --- | --- | --- | --- |
| CC[C@H](C)[C@H](NC(=O)[C@H](CCCNC(=N)N)NC(=O)[C@H](Cc1ccccc1)NC(=O)[C@H](Cc1cnc[nH]1)NC(=O)[C@@H](NC(=O)[C@H](Cc1ccccc1)NC(=O)[C@H](CC(C)C)NC(=O)[C@H](CC(C)C)NC(=O)[C@H](CCC(N)=O)NC(=O)[C@H](CCC(N)=O)NC(=O)[C@H](CC(C)C)NC(C)=O)[C@@H](C)CC)C(=O)NCC(=O)N[C@@H](CCCNC(=N)N)C(=O)N[C@@H](CCCNC(=N)N)C(=O)N[C@@H](CCCNC(=N)N)C(=O)N[C@@H](CCCNC(=N)N)C(=O)N[C@@H](CCCNC(=N)N)C(=O)N[C@@H](CCCNC(=N)N)C(=O)N[C@@H](CCCNC(=N)N)C(=O)N[C@@H](CCCNC(=N)N)C(N)=O | Toxic |  | IC50 [1]: 130 nM; IC50 [2]: 60 nM |
| CC[C@H](C)[C@H](NC(=O)[C@H](C)NC(=O)[C@H](CCC(=O)O)NC(C)=O)C(=O)N[C@H](C(=O)N[C@@H](CCCNC(=N)N)C(=O)N[C@H](C(=O)N[C@@H](CC(C)C)C(=O)N[C@@H](CCC(N)=O)C(=O)N[C@@H](CCC(N)=O)C(=O)N[C@@H](CC(C)C)C(=O)N[C@@H](CC(C)C)C(=O)N[C@@H](Cc1ccccc1)C(=O)N[C@H](C(=O)N[C@@H](Cc1cnc[nH]1)C(=O)N[C@@H](Cc1ccccc1)C(=O)N[C@@H](CCCNC(=N)N)C(=O)N[C@H](C(=O)NCC(=O)N[C@@H](CCCNC(=N)N)C(=O)N[C@@H](CCCNC(=N)N)C(=O)N[C@@H](CCCNC(=N)N)C(=O)N[C@@H](CCCNC(=N)N)C(=O)N[C@@H](CCCNC(=N)N)C(=O)N[C@@H](CCCNC(=N)N)C(=O)N[C@@H](CCCNC(=N)N)C(=O)N[C@@H](CCCNC(=N)N)C(N)=O)[C@@H](C)CC)[C@@H](C)CC)[C@@H](C)CC)[C@@H](C)CC |  |  | IC50 [1]: 90 nM; IC50 [2]: 40 nM; Activity [4]: Active; Activity [5]: inactive |
| CC[C@H](C)[C@H](NC(=O)[C@H](C)NC(=O)[C@H](CCC(=O)O)NC(C)=O)C(=O)N[C@H](C(=O)N[C@@H](CCCNC(=N)N)C(=O)N[C@H](C(=O)N[C@@H](CC(C)C)C(=O)N[C@@H](CCC(N)=O)C(=O)N[C@@H](CCC(N)=O)C(=O)N[C@@H](CC(C)C)C(=O)N[C@@H](CC(C)C)C(=O)N[C@@H](Cc1ccccc1)C(=O)N[C@H](C(=O)N[C@@H](CCC(=O)O)C(=O)N[C@@H](Cc1ccccc1)C(=O)N[C@@H](CCCNC(=N)N)C(=O)N[C@H](C(=O)N[C@@H](CCCCN)C(=O)N[C@@H](CCCNC(=N)N)C(=O)N[C@@H](CCCNC(=N)N)C(=O)N[C@@H](CCCNC(=N)N)C(=O)N[C@@H](CCCNC(=N)N)C(=O)N[C@@H](CCCNC(=N)N)C(=O)N[C@@H](CCCNC(=N)N)C(=O)N[C@@H](CCCNC(=N)N)C(=O)N[C@@H](CCCNC(=N)N)C(N)=O)[C@@H](C)CC)[C@@H](C)CC)[C@@H](C)CC)[C@@H](C)CC |  |  | Activity [6]: Active |
| CC[C@H](C)[C@H](NC(=O)[C@H](CCCNC(=N)N)NC(=O)[C@H](Cc1ccccc1)NC(=O)[C@H](Cc1cnc[nH]1)NC(=O)[C@@H](NC(=O)[C@H](Cc1ccccc1)NC(=O)[C@H](CC(C)C)NC(=O)[C@H](CC(C)C)NC(=O)[C@H](CCC(N)=O)NC(=O)[C@H](CCC(N)=O)NC(=O)[C@H](CC(C)C)NC(=O)[C@H](CCCCN)NC(=O)[C@H](CCCNC(=N)N)NC(=O)[C@@H](NC(=O)[C@@H](NC(=O)[C@H](CCC(=O)O)NC(=O)[C@H](CCC(=O)O)NC(C)=O)[C@@H](C)CC)[C@@H](C)CC)[C@@H](C)CC)C(=O)NCC(=O)N[C@@H](CCCNC(=N)N)C(=O)N[C@@H](CCCNC(=N)N)C(=O)N[C@@H](CCCNC(=N)N)C(=O)N[C@@H](CCCNC(=N)N)C(=O)N[C@@H](CCCNC(=N)N)C(=O)N[C@@H](CCCNC(=N)N)C(=O)N[C@@H](CCCNC(=N)N)C(=O)N[C@@H](CCCNC(=N)N)C(N)=O |  |  | Activity [5]: inactive |
| Ac-AQQLLFIHFRIGRRRRRRRR-NH2 |  | Dose-dependent effect |  |
| Ac-EAEIRIKQQLLFIHFRIGRRRRRRRR-NH2 |  |  | Activity [5]: Active |
| Ac-EAIERILKQLLFIHFRIGRRRRRRRR-NH2 |  |  | Activity [6]: Active |
| Ac-EAIIRILQELLFKHFRIGRRRRRRRR-NH2 |  |  | Activity [5]: inactive |
| Ac-EAIIRILQQLEFIHKRIGRRRRRRRR-NH2 |  |  | Activity [6]: Active |
| Ac-EEIIRKLQQLLFIEFRIKRRRRRRRR-NH2 |  |  | Activity [5]: inactive |
| Ac-LAQLLFIHFRIGRRRRRRRR-NH2 | Toxic | Dose-dependent effect |  |
| Ac-LQALLFIHFRIGRRRRRRRR-NH2 | Toxic | Dose-dependent effect |  |
| Ac-LQQALFIHFRIGRRRRRRRR-NH2 | Toxic | Dose-dependent effect |  |
| Ac-LQQLAFIHFRIGRRRRRRRR-NH2 | Toxic | Dose-dependent effect |  |
| Ac-LQQLLAIHFRIGRRRRRRRR-NH2 | Toxic | Dose-dependent effect | Activity [8]: inactive |
| Ac-LQQLLFAHFRIGRRRRRRRR-NH2 |  | Dose-dependent effect | Activity (MT4 [9]): Toxic; Activity [8]: inactive |
| Ac-LQQLLFIAFRIGRRRRRRRR-NH2 |  | Dose-dependent effect | Activity (MT4 [9]): Toxic |
| Ac-LQQLLFIHARIGRRRRRRRR-NH2 | Toxic | Dose-dependent effect |  |
| Ac-LQQLLFIHFAIGRRRRRRRR-NH2 | Toxic | Dose-dependent effect |  |
| Ac-LQQLLFIHFRAGRRRRRRRR-NH2 |  | Dose-dependent effect |  |
| Ac-LQQLLFIHFRIARRRRRRRR-NH2 |  | Dose-dependent effect | IC50 [1]: 90 nM |
